target: T1, Progesterone receptor (Homo sapiens, UniProt P06401); test: Agonist activity at progesterone receptor assessed as alkaline phosphatase activity in human T47D cells; conditions: not given
T1 sequence (P06401 whole entry): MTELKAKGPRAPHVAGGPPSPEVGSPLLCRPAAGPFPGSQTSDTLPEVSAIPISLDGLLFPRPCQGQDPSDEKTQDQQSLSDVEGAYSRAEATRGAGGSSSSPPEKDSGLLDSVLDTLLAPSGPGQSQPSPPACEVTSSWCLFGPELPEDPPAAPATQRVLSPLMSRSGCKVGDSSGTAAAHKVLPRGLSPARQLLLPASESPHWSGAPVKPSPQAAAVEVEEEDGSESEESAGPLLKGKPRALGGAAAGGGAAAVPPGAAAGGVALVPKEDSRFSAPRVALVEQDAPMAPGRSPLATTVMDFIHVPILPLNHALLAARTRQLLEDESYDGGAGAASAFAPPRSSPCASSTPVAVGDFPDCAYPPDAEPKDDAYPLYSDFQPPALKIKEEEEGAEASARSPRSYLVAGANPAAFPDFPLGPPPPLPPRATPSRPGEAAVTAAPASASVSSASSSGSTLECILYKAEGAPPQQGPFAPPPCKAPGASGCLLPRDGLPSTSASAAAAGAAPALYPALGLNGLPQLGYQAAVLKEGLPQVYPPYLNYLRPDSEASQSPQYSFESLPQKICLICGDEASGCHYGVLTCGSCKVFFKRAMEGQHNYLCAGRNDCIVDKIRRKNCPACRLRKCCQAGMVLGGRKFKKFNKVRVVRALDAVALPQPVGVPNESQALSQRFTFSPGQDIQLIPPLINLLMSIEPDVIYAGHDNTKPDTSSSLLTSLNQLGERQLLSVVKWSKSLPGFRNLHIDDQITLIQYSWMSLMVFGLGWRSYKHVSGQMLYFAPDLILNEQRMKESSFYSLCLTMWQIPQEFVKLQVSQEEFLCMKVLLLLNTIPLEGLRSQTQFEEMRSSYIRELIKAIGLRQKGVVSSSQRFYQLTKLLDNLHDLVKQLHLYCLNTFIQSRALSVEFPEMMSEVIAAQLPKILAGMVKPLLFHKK

Row | EC50 [nM] | SMILES
1 | 90 | CC1(C)OC(=O)Nc2ccc(-c3cc(F)cc(C#N)c3)cc21

same assay, conditions: read-out: EC50

Row | EC50 [nM] | SMILES
2 | 35.8 | CC1(C)OCC(=S)Nc2ccc(-c3cc(F)cc(F)c3)cc21

target: T1, Progesterone receptor; test: Inhibition of progesterone receptor mediated progesterone-induced alkaline phosphatase activity in human T47D cells; assay type: cell-based; conditions: not given

Row | SMILES | IC50 [nM]
3 | CC1(C)OCC(=O)Nc2ccc(-c3ccc(F)cc3)cc21 | 100
4 | CC1=NCC(=O)Nc2ccc(-c3ccc(F)c(Cl)c3)cc21 | 677
5 | CCCC1(c2cccs2)OCC(=O)Nc2ccc(-c3ccc(F)c(Cl)c3)cc21 (stereo not given) | 349
6 | CCC1(c2cccs2)OCC(=O)Nc2ccc(-c3cc(F)cc(C#N)c3)cc21 (stereo not given) | 100
7 | O=C1COC(c2ccco2)(C(F)(F)C(F)(F)F)c2cc(-c3ccc(F)c(Cl)c3)ccc2N1 (stereo not given) | 82.4
8 | CC(C)C1(c2cccs2)OCC(=O)Nc2ccc(-c3cc(F)cc(C#N)c3)cc21 (stereo not given) | 138
9 | O=C1COC(c2ccccc2)(c2ccccc2)c2cc(-c3ccc(F)c(Cl)c3)ccc2N1 | 88
10 | O=C1COC(c2ccc(Cl)s2)(c2ccc(Cl)s2)c2cc(-c3ccc(F)c(Cl)c3)ccc2N1 | 1000
11 | N#Cc1cc(F)cc(-c2ccc3c(c2)C(c2ccc(Cl)s2)(c2ccc(Cl)s2)OCC(=O)N3)c1 | 1000
12 | CC(C)C1(c2cccs2)OCC(=S)Nc2ccc(-c3cc(F)cc(C#N)c3)cc21 (stereo not given) | 78.2
13 | CN1CC(=O)Nc2ccc(-c3ccc(F)c(Cl)c3)cc2C1(C)C | 105
14 | CCC1(c2cccs2)OCC(=O)Nc2ccc(-c3csc(C#N)c3)cc21 (stereo not given) | 108
15 | CC(C)C1(c2cccs2)OCC(=O)Nc2ccc(-c3ccc(F)c(Cl)c3)cc21 (stereo not given) | 366
16 | CCC1(c2ccsc2)OCC(=O)Nc2ccc(-c3ccc(F)c(Cl)c3)cc21 (stereo not given) | 117
17 | CCC1(c2cccs2)OCC(=O)Nc2ccc(-c3ccc(F)c(Cl)c3)cc21 (stereo not given) | 208
18 | CC1(c2cccs2)OCC(=O)Nc2ccc(-c3ccc(F)c(Cl)c3)cc21 (stereo not given) | 65.5

The remaining lines, values ahead:

Row | IC50 [nM] | SMILES
19 | 29.9 | CCC1(c2ccco2)OCC(=O)Nc2ccc(-c3coc(C#N)c3)cc21 (stereo not given)
20 | 62.1 | CC1(C)OCC(=O)Nc2ccc(-c3ccccc3F)cc21
21 | 34.6 | CC1(C)OCC(=O)Nc2ccc(-c3cc(Cl)cc(C#N)c3)cc21
22 | 30 | CC1(C)OCC(=O)Nc2ccc(-c3cc(F)cc(F)c3)cc21
23 | 65.2 | O=C1COC(c2cccs2)(c2cccs2)c2cc(-c3ccc(F)c(Cl)c3)ccc2N1
24 | 62.5 | CCC1(c2ccco2)OCC(=O)Nc2ccc(-c3ccc(F)c(Cl)c3)cc21 (stereo not given)
25 | 30.1 | CC1(C)OCC(=O)Nc2ccc(-c3ccc(F)c(Cl)c3)cc21
26 | 26.6 | N#Cc1cc(F)cc(-c2ccc3c(c2)C(c2cccs2)(c2cccs2)OCC(=O)N3)c1
27 | 34.1 | N#Cc1cc(F)cc(-c2ccc3c(c2)C(c2ccco2)(C(F)(F)C(F)(F)F)OCC(=O)N3)c1 (stereo not given)
28 | 15.7 | CC1(C)OCC(=O)Nc2ccc(-c3cccc(F)c3F)cc21
29 | 29.3 | CC1(C)OCC(=O)Nc2ccc(-c3ccc(F)c(F)c3)cc21
30 | 59.2 | CCC1(c2ccsc2)OCC(=O)Nc2ccc(-c3cc(F)cc(C#N)c3)cc21 (stereo not given)
31 | 14.9 | CC1(C)OCC(=O)Nc2ccc(-c3cccc(F)c3)cc21
32 | 22.5 | O=C1COC(c2ccco2)(c2ccco2)c2cc(-c3ccc(F)c(Cl)c3)ccc2N1
33 | 15 | CC1(C)OCC(=O)Nc2ccc(-c3cc(F)cc(Cl)c3)cc21
34 | 29.1 | CC1(C)OCC(=O)Nc2ccc(-c3cc(Cl)cc(Cl)c3)cc21

target: T2, Mineralocorticoid receptor (Homo sapiens) (UniProt P08235); test: Antagonist activity at cloned mineralocorticoid receptor-ligand binding domain expressed in african green monkey COS7 cells by GAL4 luciferase reporter assay; assay type: cell-based; conditions: COS-7; concentration not given here
T2 sequence (whole entry): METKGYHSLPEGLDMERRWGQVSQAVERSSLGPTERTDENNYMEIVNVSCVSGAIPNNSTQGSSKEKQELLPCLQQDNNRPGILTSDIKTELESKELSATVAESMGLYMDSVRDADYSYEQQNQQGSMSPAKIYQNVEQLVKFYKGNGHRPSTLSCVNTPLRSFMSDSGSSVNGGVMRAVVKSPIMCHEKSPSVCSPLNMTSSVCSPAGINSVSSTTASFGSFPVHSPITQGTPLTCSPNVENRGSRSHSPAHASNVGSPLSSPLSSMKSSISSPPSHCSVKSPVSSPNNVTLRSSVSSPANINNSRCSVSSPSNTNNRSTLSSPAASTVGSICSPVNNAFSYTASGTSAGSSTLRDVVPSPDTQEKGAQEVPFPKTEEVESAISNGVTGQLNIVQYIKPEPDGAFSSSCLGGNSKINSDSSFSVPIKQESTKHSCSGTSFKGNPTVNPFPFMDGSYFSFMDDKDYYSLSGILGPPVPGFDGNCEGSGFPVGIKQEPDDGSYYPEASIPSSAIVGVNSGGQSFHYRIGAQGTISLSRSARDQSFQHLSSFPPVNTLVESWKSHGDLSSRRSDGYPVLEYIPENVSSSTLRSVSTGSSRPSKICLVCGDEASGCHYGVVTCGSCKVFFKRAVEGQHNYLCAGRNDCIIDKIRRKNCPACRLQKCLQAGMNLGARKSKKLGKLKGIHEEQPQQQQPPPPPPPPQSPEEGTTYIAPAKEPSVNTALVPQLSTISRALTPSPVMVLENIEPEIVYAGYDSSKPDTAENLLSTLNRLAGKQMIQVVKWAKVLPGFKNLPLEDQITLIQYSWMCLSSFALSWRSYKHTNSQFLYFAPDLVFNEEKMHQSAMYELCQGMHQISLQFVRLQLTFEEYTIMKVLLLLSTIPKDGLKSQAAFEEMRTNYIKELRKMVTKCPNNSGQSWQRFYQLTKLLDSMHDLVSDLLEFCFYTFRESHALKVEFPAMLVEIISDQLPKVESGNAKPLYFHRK
Outline: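 GAL4 DNA-binding domain fused to receptor ligand-binding domain, one-hybrid format. LBD fusion and GAL4_UAS (5 copies, E1b minimal TATA) luciferase reporter plasmids, 50 ng/well each, transfected 16 h into COS-7 cells. Cells grown in phenol red-free DMEM with 10% charcoal/dextran-treated FBS. Compound exposure 20 h, then luciferase read on lysates. Mean of at least duplicate determinations.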

Row | inhibition [%] | SMILES
35 | 96 | CC#C[C@]1(O)CC[C@H]2[C@@H]3CCC4=CC(=O)CCC4=C3[C@@H](c3ccc(N(C)C)cc3)C[C@@]21C

From ChEMBL document CHEMBL1157410, “7-aryl 1,5-dihydro-benzo[e][1,4]oxazepin-2-ones and analogs as non-steroidal progesterone receptor antagonists” (Bioorg Med Chem, 2008)
